For test [1], the target named is T1, Neuropeptide Y receptor type 4 (Homo sapiens, UniProt P50391). The test is described as follows: Binding affinity to human NPY Y4 receptor expressed in CHO cells co-expressing Gqi5-mtAEQ after 90 mins in presence of sodium-free HEPES buffer by liquid scintillation counting. It is filed as cell-based.
Test [2] concerns the target T1, Neuropeptide Y receptor type 4. Nature of the test: Binding affinity to human NPY Y4 receptor expressed in CHO cells co-expressing Gqi5-mtAEQ after 90 mins in presence of L-15 medium by liquid scintillation counting. The test is classed as cell-based.
Test [3] shares this target. Nature of the test: Agonist activity at human NPY Y4 receptor expressed in CHO cells co-expressing Gqi5-mtAEQ assessed as induction of calcium mobilization by aequorin luminescence assay. The test is classed as functional, cell-based. The method in brief: (§1)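 Luminescence was integrated as area under the curve and normalized to the response to 1 µM PP. Data are means ± SEM of at least 3 independent experiments, each run in triplicate.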

The target is the same in test [4]. Nature of the test: Agonist activity at human NPY Y4 receptor expressed in HEK293 cells co-expressing CRE-Luc gene assessed as inhibition of forskolin stimulated luciferase activity after 4.5 hrs by luminescence assay. The test is classed as functional, cell-based. The procedure, abridged:
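HEK293 cells stably co-transfected with a CRE-controlled firefly luciferase reporter and hY4R, tested in phenol-red-free DMEM, pH 7.4. The maximal inhibition by PP was set to 0% activity (α = 1.0). Data are means ± SEM of at least 3 experiments in triplicate.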

The target is the same in test [5]. The test is described as follows: Displacement of [3H](2R,7R)-10 from human NPY Y4 receptor expressed in CHO cells co-expressing Gqi5-mtAEQ after 90 mins in presence of sodium-free HEPES buffer by liquid scintillation counting. The test is classed as cell-based.
The target is the same in test [6]. The test is described as follows: Displacement of [3H]18 from human NPY Y4 receptor expressed in CHO cells co-expressing Gqi5-mtAEQ after 90 mins by liquid scintillation counting. The test is classed as cell-based.
Test [7] has the same target. The test is described as follows: Intrinsic activity at human NPY Y4 receptor expressed in CHO cells co-expressing Gqi5-mtAEQ assessed as induction of calcium mobilization by aequorin luminescence assay relative to pancreatic polypeptide. It is filed as functional, cell-based. The procedure, abridged:
as §1

Test [8] shares this target. Nature of the test: Intrinsic activity at human NPY Y4 receptor expressed in HEK293 cells co-expressing CRE-Luc gene assessed as inhibition of forskolin stimulated luciferase activity after 4.5 hrs by luminescence assay relative to pancreatic polypeptide. The test is classed as functional, cell-based. The procedure, abridged: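 HEK293 cells stably co-transfected with a CRE-controlled firefly luciferase reporter and hY4R, tested in phenol-red-free DMEM, pH 7.4. […] The maximal inhibition by PP was set to 0% activity (α = 1.0). Data are means ± SEM of at least 3 experiments in triplicate.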

Test [9] shares this target. The test is described as follows: Displacement of [3H](2R,7R)-10 from human NPY Y4 receptor expressed in CHO cells co-expressing Gqi5-mtAEQ after 90 mins in presence of L-15 medium by liquid scintillation counting. It is filed as cell-based.
Test [10] has as its target T2, Neuropeptide Y receptor type 1 (Homo sapiens) (UniProt P25929).
T2 sequence (whole entry): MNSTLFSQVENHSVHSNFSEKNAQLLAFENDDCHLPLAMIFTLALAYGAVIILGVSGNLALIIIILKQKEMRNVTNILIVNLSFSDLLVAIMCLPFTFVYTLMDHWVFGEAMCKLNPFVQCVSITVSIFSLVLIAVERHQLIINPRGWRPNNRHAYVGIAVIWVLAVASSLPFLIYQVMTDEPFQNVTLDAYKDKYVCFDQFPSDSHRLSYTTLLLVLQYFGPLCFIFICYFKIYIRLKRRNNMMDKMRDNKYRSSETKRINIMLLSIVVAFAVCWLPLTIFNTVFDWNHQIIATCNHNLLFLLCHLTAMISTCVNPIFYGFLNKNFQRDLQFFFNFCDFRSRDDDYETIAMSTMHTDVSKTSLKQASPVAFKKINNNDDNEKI
The test is described as follows: Antagonist activity at human NPY Y1 receptor expressed in human HEL cells assessed as inhibition of the pNPY-stimulated intracellular [Ca2+] mobilization by Fura-2 based luminescence spectrometry. It is filed as functional, cell-based. The method in brief: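 Functional Y1R assay on HEL cells, which express Y1R endogenously. Intracellular Ca2+ was read with Fura-2 on a luminescence spectrometer. Antagonism is expressed as Kb.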

In test [11] the target is T3, Neuropeptide Y receptor type 1 (Homo sapiens, UniProt P25929).
T3 sequence (P25929 whole entry): T2 sequence (whole entry)
The test is described as follows: Displacement of [3H]UR-MK136 from human NPY Y1 receptor expressed in human MCF7 cells by liquid scintillation counting. It is filed as cell-based.

The target of test [12] is T4, Neuropeptide Y receptor type 2 (Homo sapiens, UniProt P49146).
T4 sequence (P49146 whole entry): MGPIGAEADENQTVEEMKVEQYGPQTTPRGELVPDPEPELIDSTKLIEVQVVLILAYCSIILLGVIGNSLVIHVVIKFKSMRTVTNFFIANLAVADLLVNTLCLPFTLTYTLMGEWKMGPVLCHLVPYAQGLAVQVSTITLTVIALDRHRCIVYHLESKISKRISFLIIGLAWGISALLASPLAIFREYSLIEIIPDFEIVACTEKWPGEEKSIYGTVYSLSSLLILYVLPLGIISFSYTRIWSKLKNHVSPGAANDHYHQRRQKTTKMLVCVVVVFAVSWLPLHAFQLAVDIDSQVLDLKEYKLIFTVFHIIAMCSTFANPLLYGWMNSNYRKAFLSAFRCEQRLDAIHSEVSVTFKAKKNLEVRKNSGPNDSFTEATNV
The test is described as follows: Displacement of [3H]propionyl-pNPY from human NPY Y2 receptor expressed in CHO cells co-expressing Gqi5-mtAEQ after 90 mins by liquid scintillation counting. The test is classed as cell-based. The method in brief: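 Adherent CHO-hY2R-Gqi5-mtAEQ cells in buffer I with 1% BSA and 0.1 mg/mL bacitracin at 22 °C. […] Incubation was 90 min, followed by two ice-cold washes, lysis and scintillation counting.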

For test [13], the target named is T5, Neuropeptide Y receptor type 5 (Homo sapiens, UniProt Q15761).
T5 sequence (Q15761 whole entry): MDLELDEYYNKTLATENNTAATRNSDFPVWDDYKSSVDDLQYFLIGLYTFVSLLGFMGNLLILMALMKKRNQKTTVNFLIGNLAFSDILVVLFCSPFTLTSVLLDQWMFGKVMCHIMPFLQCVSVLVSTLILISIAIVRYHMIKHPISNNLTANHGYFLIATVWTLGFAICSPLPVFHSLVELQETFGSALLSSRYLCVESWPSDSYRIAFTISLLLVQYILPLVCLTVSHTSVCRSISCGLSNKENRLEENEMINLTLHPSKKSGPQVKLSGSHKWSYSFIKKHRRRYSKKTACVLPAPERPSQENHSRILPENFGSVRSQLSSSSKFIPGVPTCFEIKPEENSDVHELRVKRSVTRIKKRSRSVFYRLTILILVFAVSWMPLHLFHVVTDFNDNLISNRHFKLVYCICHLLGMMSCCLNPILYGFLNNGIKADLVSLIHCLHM
Nature of the test: Displacement of [3H]propionyl-pNPY from human NPY Y5 receptor expressed in human HEC1b cells after 120 mins by liquid scintillation counting. The test is classed as cell-based. The method in brief: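 Adherent HEC-1B-hY5 cells in buffer II with 1% BSA and 0.1 mg/mL bacitracin at 22 °C. […] Incubation was 120 min, followed by ice-cold washes, lysis and scintillation counting.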

Numbered stars: 1 amine (or outer) side, 2 acyl side, 3 side chain; on linkers, the order of the positions; unused ones are H or OH. Bridge positions count the residues as written; N and C are the ends. Square brackets hold non-standard residues; d marks the D form. Peptide text beside a SMILES is read from it. I, II: the chains in the order shown. X2 = NCCCCNC(=O)/N=C(\N)NCCC[C@H](N[*:1])C(=O)[*:2]; Suberoyl = O=C(CCCCCCC(=O)[*:2])[*:1]

T1 sequence (P50391 whole entry): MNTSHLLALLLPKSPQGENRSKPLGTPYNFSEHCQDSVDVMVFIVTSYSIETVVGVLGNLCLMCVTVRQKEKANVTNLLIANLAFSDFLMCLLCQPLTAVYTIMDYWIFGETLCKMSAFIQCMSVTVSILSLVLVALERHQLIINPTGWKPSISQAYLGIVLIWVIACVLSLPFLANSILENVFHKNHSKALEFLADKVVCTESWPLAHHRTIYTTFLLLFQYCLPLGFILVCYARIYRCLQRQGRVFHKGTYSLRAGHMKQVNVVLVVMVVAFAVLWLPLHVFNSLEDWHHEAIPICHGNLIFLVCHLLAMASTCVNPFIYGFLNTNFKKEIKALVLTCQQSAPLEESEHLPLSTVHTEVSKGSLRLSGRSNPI

Consider `[3H]CC([3H])C(=O)N[C@@H](CCCC[C@H](N)C(=O)N[C@@H](Cc1ccc(O)cc1)C(=O)N[C@@H](CCCNC(=N)N)C(=O)N[C@@H](CC(C)C)C(=O)N[C@@H](CCCNC(=N)N)C(=O)N[C@@H](Cc1ccc(O)cc1)C(N)=O)C(=O)N[C@@H](Cc1ccc(O)cc1)C(=O)N[C@@H](CCCNC(=N)N)C(=O)N[C@@H](CC(C)C)C(=O)N[C@@H](CCCNC(=N)N)C(=O)N[C@@H](Cc1ccc(O)cc1)C(N)=O` (stereo partly drawn), for which the Kd in test [1] was found to be 0.67 nM; in test [2], 9.8 nM.
Regarding `CC[C@H](C)[C@H](N)C(=O)N[C@H]1CCC(=O)NC[C@@H](C(=O)N[C@@H](Cc2ccc(O)cc2)C(=O)N[C@@H](CCCN=C(N)N)C(=O)N[C@@H](CC(C)C)C(=O)N[C@@H](CCCN=C(N)N)C(=O)N[C@@H](Cc2ccc(O)cc2)C(N)=O)NC(=O)[C@@H]2CCCN2C(=O)[C@@H](NC(=O)[C@@H](N)[C@@H](C)CC)CCC(=O)NC[C@@H](C(=O)N[C@@H](Cc2ccc(O)cc2)C(=O)N[C@@H](CCCN=C(N)N)C(=O)N[C@@H](CC(C)C)C(=O)N[C@@H](CCCN=C(N)N)C(=O)N[C@@H](Cc2ccc(O)cc2)C(N)=O)NC(=O)[C@@H]2CCCN2C1=O`, the figures for the EC50 in test [3] (cho) and in test [4] (hek293) were 8.5 nM and 5.5 nM, respectively. The Ki came to 1.6 nM in [5] (cho) and 1.3 nM in test [6] (cho).
`CC(C)C[C@H](NC(=O)[C@H](CCCNC(=N)N)NC(=O)[C@H](Cc1ccc(O)cc1)NC(=O)[C@H](N)CCCC[C@@H](N)C(=O)N[C@@H](Cc1ccc(O)cc1)C(=O)N[C@@H](CCCNC(=N)N)C(=O)N[C@@H](CC(C)C)C(=O)N[C@@H](CCCNC(=N)N)C(=O)N[C@@H](Cc1ccc(O)cc1)C(N)=O)C(=O)N[C@@H](CCCNC(=N)N)C(=O)N[C@@H](Cc1ccc(O)cc1)C(N)=O`: the Intrinsic activity in test [7] is 0.75; in [8], 1.03. In addition, the EC50 in test [4] came out at 1.6 nM. In addition, the Ki was determined as 2 nM in [9] and 0.18 nM in test [6]. Besides, the Kb in test [10] is 9.5 nM.
In the case of `CC(C)C[C@H](NC(=O)[C@H](CCCNC(=N)N)NC(=O)[C@H](Cc1ccc(O)cc1)NC(=O)CCCCCCC(=O)N[C@@H](Cc1ccc(O)cc1)C(=O)N[C@@H](CCCN/C(N)=N/C(=O)NCCCCN)C(=O)N[C@@H](CC(C)C)C(=O)N[C@@H](CCCNC(=N)N)C(=O)N[C@@H](Cc1ccc(O)cc1)C(N)=O)C(=O)N[C@@H](CCCNC(=N)N)C(=O)N[C@@H](Cc1ccc(O)cc1)C(N)=O` (I: Y[X2]LRY-NH2 / II: YRLRY-NH2; linker I:N-II:N via Suberoyl), the EC50 in [3] worked out at 6.4 nM; in test [4], 1.7 nM. Besides, the Intrinsic activity came to 0.8 in test [7] and 1.06 in test [8]. For the same molecule, the inhibition constant (Ki) in test [11] is 410 nM; in [12], 730 nM; in test [5], 1.2 nM; in test [13] it was 140 nM. Moreover, the Kb in test [10] stood at 25.3 nM.
With `NCCN(CCNC(=O)c1ccc(C(=O)NCCOCCOCCNC(=O)/N=C(/N)NCCC[C@@H](NC(=O)C(c2ccccc2)c2ccccc2)C(=O)NCc2ccc(O)cc2)cc1)CCNC(=O)c1ccc(C(=O)NCCOCCOCCNC(=O)/N=C(/N)NCCC[C@@H](NC(=O)C(c2ccccc2)c2ccccc2)C(=O)NCc2ccc(O)cc2)cc1`, the Ki turned out to be 150 nM in test [9] and 630 nM in test [6].

The values above are taken from ChEMBL document CHEMBL4477203 (J Med Chem, 2016).
